This passage reports IC50, Ki and Activity results from ChEMBL document CHEMBL3784931, “Synthesis and evaluation of novel angiotensin II receptor 1 antagonists as anti-hypertension drugs” (Bioorg Med Chem, 2016).

Assay [1] addresses T1, Type-1 angiotensin II receptor A (Rattus norvegicus, UniProt P25095).
T1 sequence (P25095 whole entry): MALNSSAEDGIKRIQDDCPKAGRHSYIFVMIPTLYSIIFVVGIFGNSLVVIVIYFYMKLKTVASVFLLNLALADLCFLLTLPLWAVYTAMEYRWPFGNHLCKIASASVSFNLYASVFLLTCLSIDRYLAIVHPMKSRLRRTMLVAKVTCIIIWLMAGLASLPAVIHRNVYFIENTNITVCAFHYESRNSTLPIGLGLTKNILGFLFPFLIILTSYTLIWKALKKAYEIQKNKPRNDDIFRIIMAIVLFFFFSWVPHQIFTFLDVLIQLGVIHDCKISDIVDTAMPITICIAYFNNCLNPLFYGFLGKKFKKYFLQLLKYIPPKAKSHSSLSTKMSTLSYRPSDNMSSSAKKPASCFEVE
Kind of assay: Displacement of [125I]-Ang II from Angiotensin 2 type-1A receptor in rat vascular smooth muscle cells after 150 mins by gamma counting method. A digest of the protocol: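 Rat vascular smooth muscle cells (passages 3–6) were seeded at 10⁶ cells/well and grown at 37 °C in 5% CO₂. Nonspecific binding was taken with 1 µM Ang II. Cells were washed three times, lysed 10 min in 0.1 M NaOH, and bound radioactivity was gamma counted.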
Background: Displacement assays read how much labelled ligand stays bound in the presence of the test substance.

The next assay concerns Rattus norvegicus. Kind of assay: Antihypertensive activity in spontaneous hypertensive rat model assessed as reduction in mean blood pressure at 10 mg/kg, po administered for 2 hrs. It is filed as functional, organism-based. The gist of the method:
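Male SHRs were randomized, n = 6 per group. Compound was suspended in DMSO/oleic acid (1:4) and given by oral gavage; vehicle controls got the same volume of solvent. SBP and DBP were recorded in conscious animals by noninvasive tail-artery manometry. MBP = (SBP − DBP)/3 + DBP. Data are mean ± SEM, with p < 0.05 taken as significant.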

Activity calls are given as the source filed them. The rule behind the calls is not given here.

The term IC50 denotes the midpoint of a concentration-inhibition curve. A low value points to greater potency. The term Ki denotes the equilibrium dissociation constant of an inhibitor or competing ligand from its target. Higher therefore signals lower affinity. Consider `CCCCc1nc(Cl)c(C=O)n1Cc1ccc(-c2ccccc2-c2noc(=O)[nH]2)cc1`, for which, in assay [1], the concentration for half-maximal inhibition (IC50) was determined as 4.32 nM and the inhibitory constant (Ki) was 3.13 nM.

`CCCCc1nc(Cl)c(CO)n1Cc1ccc(-c2ccccc2-c2nnn[nH]2)cc1`: the result with Rattus norvegicus was Active.
